Rows were chosen to be rich in hits. Some 2.7% of all compounds tested hit in one or more screens of this group.
RBBP9 inhibitor: human RBBP9 hydrolase inhibition. inhibition, % at 7.94 µM. recombinant RBBP9, FP-Rh probe fluorescence polarization. hit rate 0.2% among 220,000;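 active means inhibition above the campaign mean of all tested compounds plus 3 SD, cut at about 14% in these data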
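System: RBBP9 protein / Quantity: 2.5 µM RBBP9 dispensing solution, before mixing / Also added: Serine-hydrolase probe FP-Rh, 375 nM pre-mixing / Dosing: 7.94 µM single dose, 0.794% DMSO / Timing: enzyme-compound preincubation 30 min, then probe labeling 45 min, 25 °C / Signal: FP readout at 525/598 nm / Controls: DMSO-treated enzyme wells and wells lacking RBBP9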
TNF necrop inh: TNF-alpha cell death inhibition in Jurkat FADD-/- cells; Jurkat FADD-/- TNF necroptosis rescue, ATP luminescence, 24 h; 0 = TNF only, 100 = no-TNF cells; activation (protection from cell death), % at 10 µM; hit rate 0.068% among 220,000;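 active means activation, meaning protection from cell death, of at least 50% relative to plate controls; inactive means activation below 50%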;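 further: necroptosis triggered by 40 ng/mL TNF-alpha added together with compound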
Wee1 degr inh: inhibitors of human Wee1 degradation; P30291; HeLa Luc-Wee1K328M stability, luciferase luminescence; 100% = proteasome inhibitor MG132 effect; reporter increase, % at 5 µM; hit rate 1.2% among 220,000; AID 1321;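 active means activation above the mean of all tested compounds plus 3 SD, set per screening run, cut at about 8.8% in these data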;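 further: cells exposed to compound for 20 h before luminescence read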
Target sequence (P30291 whole entry K328M): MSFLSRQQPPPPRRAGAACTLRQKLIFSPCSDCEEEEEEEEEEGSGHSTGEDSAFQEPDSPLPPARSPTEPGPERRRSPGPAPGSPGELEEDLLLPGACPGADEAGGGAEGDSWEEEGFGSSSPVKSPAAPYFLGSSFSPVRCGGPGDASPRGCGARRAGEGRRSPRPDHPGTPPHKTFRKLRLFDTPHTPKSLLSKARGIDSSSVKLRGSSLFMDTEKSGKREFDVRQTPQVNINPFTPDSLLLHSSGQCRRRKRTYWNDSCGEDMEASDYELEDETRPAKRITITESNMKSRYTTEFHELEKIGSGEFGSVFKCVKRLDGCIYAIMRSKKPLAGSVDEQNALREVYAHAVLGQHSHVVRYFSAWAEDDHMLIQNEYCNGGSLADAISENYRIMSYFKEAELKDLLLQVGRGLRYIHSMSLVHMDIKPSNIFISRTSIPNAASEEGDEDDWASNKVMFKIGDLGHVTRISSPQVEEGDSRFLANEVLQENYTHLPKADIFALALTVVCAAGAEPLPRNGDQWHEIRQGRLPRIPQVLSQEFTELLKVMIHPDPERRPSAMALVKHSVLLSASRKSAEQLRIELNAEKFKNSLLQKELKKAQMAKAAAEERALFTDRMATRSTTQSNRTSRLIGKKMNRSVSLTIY
p97 ATPase inh: inhibitors of human p97 ATPase | recombinant p97 ATPase, Kinase-Glo ATP luminescence, 3 h | inhibition, % at 8 µM | hit rate 0.42% among 220,000 | AID 1481; in the data active means inhibition above about 15%
L929 necroptosis: L929 zVAD cell death inhibition; AID 1377; hit rate 0.38% among 220,000; viability rescue, % at 10 µM; L929 zVAD necroptosis rescue, ATP luminescence, 24 h; with zVAD 60 µM;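 active means activation, scaled between plate controls, above about 75%, limit read from the data; inactive means activation under that limit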
PfM18AAP inh-1: blocks P. falciparum M18 aspartyl aminopeptidase; hit rate 1.2% among 290,000; inhibition, % at 7.35 µM; recombinant PfM18AAP, H-Glu-NHMec fluorogenic cleavage;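 active means inhibition above the campaign mean inhibition over all tested compounds plus 3 SD, cut at about 28% in these data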
PfM18AAP inh-2: PfM18AAP inhibition, confirmation | shares compounds with PfM18AAP inh-1 | recombinant PfM18AAP, H-Glu-NHMec fluorogenic cleavage | inhibition, % at 7.35 µM | hit rate 28% among 2,400;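 active means mean inhibition over replicate wells above the hit cutoff set for the earlier primary screen, cut at about 29% in these data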
CTSL1 confirm: Cathepsin L (human) inhibition, confirmation | shares compounds with PfM18AAP inh-1 | purified cathepsin L1, Z-Leu-Arg-MCA fluorescence | inhibition, % at 5.96 µM | 2,400 tested, under 10 active;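 active means average inhibition across replicates above the hit cutoff set in the earlier primary screen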
Large screens that a line does not name were inactive (follow-up assays come after a bar, where shown).

CN1CCN(C(=O)c2ccccc2NC(=O)c2ccccc2)CC1	none (no result: RBBP9 inhibitor, TNF necrop inh, Wee1 degr inh, p97 ATPase inh, L929 necroptosis)
Nc1c(/C=C2/C=CC(=O)C(O)=C2)c(=O)nc2sc(CC(=O)N3CCCC3)nn12	PfM18AAP inh-1 63 (no result: RBBP9 inhibitor, TNF necrop inh, Wee1 degr inh, p97 ATPase inh, L929 necroptosis) | PfM18AAP inh-2 43 | CTSL1 confirm inactive
CCOC(=O)c1ccc(NC(=O)c2cc(F)c(F)cc2Cl)cc1	none
O=C(CCc1ccccc1)c1nnc(-c2ccccc2)o1	none
COc1ccc(S(=O)(=O)Oc2ccccc2C(=S)N2CCOCC2)cc1	PfM18AAP inh-1 44.8 (no result: RBBP9 inhibitor, TNF necrop inh, Wee1 degr inh, p97 ATPase inh, L929 necroptosis) | PfM18AAP inh-2 inactive | CTSL1 confirm inactive
O=C(OCC(=O)N1CCCCC1)c1cc2ccccc2cc1O	none
Oc1ccc2ccccc2c1C1Nc2cccc3cccc(c23)N1	none
COc1cc(/C=C/C(=O)Nc2nnc(CC(C)(C)C)s2)cc(OC)c1OC	PfM18AAP inh-1 34.3 | PfM18AAP inh-2 inactive | CTSL1 confirm inactive
NS(=O)(=O)c1ccc(CCNC(=O)C2COc3ccccc3O2)cc1 (centres undefined)	none (no result: RBBP9 inhibitor, TNF necrop inh, Wee1 degr inh, p97 ATPase inh, L929 necroptosis)
CCNc1nc(NCC)nc(Nn2cnnc2)n1	PfM18AAP inh-1 31.9 | PfM18AAP inh-2 inactive | CTSL1 confirm inactive
CC1CCCC(NC(=O)COC(=O)/C=C/c2ccc(S(=O)(=O)N3CCOCC3)cc2)C1C (centres undefined)	none
COc1ccc(NC(=O)c2ccc3c(c2)NC(=O)CS3)cc1S(=O)(=O)Nc1ccc(Br)cc1	PfM18AAP inh-1 32 | PfM18AAP inh-2 inactive | CTSL1 confirm inactive
CCOC(=O)c1sc(N(Cc2ccccc2)C(=O)CSc2ncn[nH]2)nc1C	PfM18AAP inh-1 90.5 | PfM18AAP inh-2 inactive | CTSL1 confirm inactive
CCSc1ccc(/C(N)=N/OC(=O)c2cccs2)cn1	none (no result: RBBP9 inhibitor, TNF necrop inh, Wee1 degr inh, p97 ATPase inh, L929 necroptosis)
S=C(NCc1cccnc1)Nc1cccc2ccccc12	none
COc1cccc(CN2CCN(CCCc3ccccc3)C(CCO)C2)c1O (centres undefined)	none (no result: RBBP9 inhibitor, TNF necrop inh, Wee1 degr inh, p97 ATPase inh, L929 necroptosis)
Cc1cc(Br)c(OCc2ccc(C(=O)N/N=C3\CC4CC=CC34)cc2)c(Br)c1 (centres undefined)	none (no result: L929 necroptosis)
O=C(CSc1nnc(NC(=O)Cc2ccccc2)s1)NCc1ccco1	none
COc1ccc(/C=N/NC2=NS(=O)(=O)c3ccccc32)cc1OC	none (no result: RBBP9 inhibitor, TNF necrop inh, Wee1 degr inh, p97 ATPase inh, L929 necroptosis)
CCCCN=Cc1c(C)[nH]n(-c2ccccc2)c1=S	PfM18AAP inh-1 51 | PfM18AAP inh-2 inactive | CTSL1 confirm inactive
O=c1c2ccccc2cnn1Cc1n[nH]c(=S)n1-c1ccccc1Cl	PfM18AAP inh-1 38 | PfM18AAP inh-2 inactive | CTSL1 confirm inactive
Nc1ccc(O)cc1C(=O)OCC(=O)c1ccc(C2CCCCC2)cc1	PfM18AAP inh-1 36 | PfM18AAP inh-2 inactive | CTSL1 confirm inactive
O=C1/C(=C\c2cccc(O)c2O)SC(=S)N1Cc1ccccc1	PfM18AAP inh-1 58 (no result: RBBP9 inhibitor, TNF necrop inh, Wee1 degr inh, p97 ATPase inh, L929 necroptosis) | PfM18AAP inh-2 inactive | CTSL1 confirm inactive
Cc1ccc(Cl)cc1NC(=O)CCC(=O)NCc1ccco1	none (no result: RBBP9 inhibitor, TNF necrop inh, Wee1 degr inh, p97 ATPase inh, L929 necroptosis)
COc1cc(CNc2ccc(N3CCCCC3)cc2)ccc1OCC(=O)NC(C)(C)C	PfM18AAP inh-1 43 (no result: RBBP9 inhibitor, TNF necrop inh, Wee1 degr inh, p97 ATPase inh, L929 necroptosis) | PfM18AAP inh-2 inactive | CTSL1 confirm inactive
O=C(O)Cc1ccc2ocnc2c1	PfM18AAP inh-1 45.2 | PfM18AAP inh-2 inactive | CTSL1 confirm inactive
c1ccc(NCn2cncn2)nc1	PfM18AAP inh-1 87 | PfM18AAP inh-2 66 | CTSL1 confirm inactive
O=C(/C=C1\SC(=O)NC1=O)Nc1ccc(C(=O)O)cc1	PfM18AAP inh-1 36.4 | PfM18AAP inh-2 inactive | CTSL1 confirm inactive
N#Cc1ccc(CN2CCN(C(=O)Cn3nc(C(N)=O)c4ccccc4c3=O)CC2)cc1	none (no result: RBBP9 inhibitor, TNF necrop inh, Wee1 degr inh, p97 ATPase inh, L929 necroptosis)
